In ChEMBL document CHEMBL1649560, “Beta-lactamase-mediated beta-lactam resistance in Campylobacter species: prevalence of Cj0299 (bla OXA-61) and evidence for a novel beta-Lactamase in C. jejuni” (2009):

Key:
Assay type in all cases: functional
Campylobacter jejuni [1] = assay: Antibacterial activity against bla gene-negative and nitrocefin reaction-positive beta-lactamase harboring Campylobacter jejuni isolate P854 by NCCLS agar doubling dilution method
Outline: (§1)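 MICs of β-lactams by agar doubling dilution following the NCCLS (CLSI) Campylobacter Working Group procedure, with C. jejuni NCTC 11168 and C. coli NCTC 11366 as controls. Isolates were from UK poultry flocks. β-Lactamase status was set by Cj0299 PCR (281-bp amplimer) and by a nitrocefin colour change of sonicated lysate within 5 min, or within 30 min on repeat.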

Campylobacter jejuni [2] = assay: Antibacterial activity against bla gene-positive and nitrocefin reaction-positive beta-lactamase harboring Campylobacter jejuni isolate P1618 by NCCLS agar doubling dilution method; outline: as §1
Campylobacter jejuni [3] = assay: Antibacterial activity against Campylobacter jejuni assessed as resistant isolates by NCCLS agar doubling dilution method
Outline: (§2)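 MICs by agar doubling dilution following the NCCLS (CLSI) Campylobacter Working Group procedure, with C. jejuni NCTC 11168 and C. coli NCTC 11366 as controls. Isolates came from UK chicken flocks, 2000–2006. Isolates were designated resistant at an ampicillin cutoff of 8 μg/ml. Enterobacteriaceae guidelines (BSAC, CLSI) were used as reference for the other agents.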

Campylobacter jejuni [4] = assay: Antibacterial activity against bla gene-positive and nitrocefin reaction-positive beta-lactamase harboring Campylobacter jejuni isolate P305 by NCCLS agar doubling dilution method
Outline: (§3)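 MICs by agar doubling dilution per the NCCLS (now CLSI) Campylobacter Working Group method. Isolates came from UK chicken flocks (feces, ceca or farm environment), 2000–2006. C. jejuni NCTC 11168 and C. coli NCTC 11366 served as control strains. The ampicillin resistance cutoff was 8 μg/ml; BSAC/CLSI Enterobacteriaceae guidelines were used for other agents.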

Campylobacter jejuni [5] = assay: Antibacterial activity against bla gene-positive and nitrocefin reaction-positive beta-lactamase harboring Campylobacter jejuni isolate P338 by NCCLS agar doubling dilution method; outline: as §3
Campylobacter jejuni [6] = assay: Antibacterial activity against bla gene-negative and nitrocefin reaction-negative beta-lactamase harboring Campylobacter jejuni isolate P1962 by NCCLS agar doubling dilution method; outline: as §1
Campylobacter jejuni [7] = assay: Antibacterial activity against Campylobacter jejuni isolate P338 harboring blaOXA-61::cat gene by NCCLS agar doubling dilution method
Outline: (§4)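 Agar doubling dilution MICs (NCCLS/CLSI Campylobacter Working Group method) against Cj0299-inactivated mutants. Mutants were made by transforming the C. jejuni isolate with pCI and selecting on Mueller-Hinton agar with 10 μg/ml chloramphenicol for 3–5 days. Chromosomal insertion was confirmed by PCR with Cj0299 and cat primers.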

Campylobacter jejuni [8] = assay: Antibacterial activity against bla gene-positive and nitrocefin reaction-negative beta-lactamase harboring Campylobacter jejuni NCTC 11168 by NCCLS agar doubling dilution method; outline: as §1
Campylobacter jejuni [9] = assay: Antibacterial activity against Campylobacter jejuni by NCCLS agar doubling dilution method
Outline: (§5)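 MICs by agar doubling dilution following the NCCLS (CLSI) Campylobacter Working Group procedure, applied to ampicillin- and amoxicillin-resistant isolates from UK chicken flocks (2000–2006). C. jejuni NCTC 11168 and C. coli NCTC 11366 served as control strains. Resistance was called at an ampicillin cutoff of 8 μg/ml. Other agents were judged against Enterobacteriaceae guidelines (BSAC, CLSI).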

Campylobacter jejuni [10] = assay: Antibacterial activity against bla gene-positive and nitrocefin reaction-negative beta-lactamase harboring Campylobacter jejuni isolate P1699 by NCCLS agar doubling dilution method; outline: as §1
Campylobacter jejuni [11] = assay: Antibacterial activity against bla gene-positive and nitrocefin reaction-positive beta-lactamase harboring Campylobacter jejuni isolate P1093 by NCCLS agar doubling dilution method; outline: as §1
Campylobacter jejuni [12] = assay: Antibacterial activity against Campylobacter jejuni isolate P270 harboring blaOXA-61::cat gene by NCCLS agar doubling dilution method
Campylobacter jejuni [13] = assay: Antibacterial activity against bla gene-negative and nitrocefin reaction-negative beta-lactamase harboring Campylobacter jejuni isolate P850 by NCCLS agar doubling dilution method; outline: as §1
Campylobacter jejuni [14] = assay: Antibacterial activity against bla gene-positive and nitrocefin reaction-positive beta-lactamase harboring Campylobacter jejuni isolate P286 by NCCLS agar doubling dilution method; outline: as §3
Campylobacter coli [15] = assay: Antibacterial activity against bla-positive and beta-lactamase-weakly positive Campylobacter coli isolate P1627 by NCCLS agar doubling dilution method; outline: as §3
Campylobacter jejuni [16] = assay: Antibacterial activity against bla gene-positive and nitrocefin reaction-negative beta-lactamase harboring Campylobacter jejuni isolate P1698 by NCCLS agar doubling dilution method; outline: as §1
Campylobacter jejuni [17] = assay: Antibacterial activity against Campylobacter jejuni isolate P1093 harboring blaOXA-61::cat gene by NCCLS agar doubling dilution method; outline: as §4
Campylobacter coli [18] = assay: Antibacterial activity against Campylobacter coli assessed as resistant isolates by NCCLS agar doubling dilution method; outline: as §2
Campylobacter jejuni [19] = assay: Antibacterial activity against bla gene-negative and nitrocefin reaction-positive beta-lactamase harboring Campylobacter jejuni isolate P843 by NCCLS agar doubling dilution method; outline: as §1
Campylobacter coli [20] = assay: Antibacterial activity against Campylobacter coli by NCCLS agar doubling dilution method; outline: as §5
Campylobacter coli [21] = assay: Antibacterial activity against bla gene-positive and nitrocefin reaction-positive beta-lactamase harboring Campylobacter coli isolate P321 by NCCLS agar doubling dilution method; outline: as §1
Campylobacter jejuni [22] = assay: Antibacterial activity against bla gene-negative and nitrocefin reaction-negative beta-lactamase harboring Campylobacter jejuni isolate P835 by NCCLS agar doubling dilution method; outline: as §1
Campylobacter jejuni [23] = assay: Antibacterial activity against bla gene-positive and nitrocefin reaction-positive beta-lactamase harboring Campylobacter jejuni isolate P1730 by NCCLS agar doubling dilution method; outline: as §3
Campylobacter jejuni [24] = assay: Antibacterial activity against bla gene-positive and nitrocefin reaction-positive beta-lactamase harboring Campylobacter jejuni isolate P285 by NCCLS agar doubling dilution method; outline: as §3
Campylobacter jejuni [25] = assay: Antibacterial activity against bla gene-positive and nitrocefin reaction-positive beta-lactamase harboring Campylobacter jejuni isolate P316 by NCCLS agar doubling dilution method; outline: as §3
Campylobacter jejuni [26] = assay: Antibacterial activity against bla gene-positive and nitrocefin reaction-positive beta-lactamase harboring Campylobacter jejuni isolate P1650 by NCCLS agar doubling dilution method; outline: as §1
Campylobacter coli [27] = assay: Antibacterial activity against bla gene-positive and nitrocefin reaction-positive beta-lactamase harboring Campylobacter coli isolate P1826 by NCCLS agar doubling dilution method; outline: as §1
Campylobacter jejuni [28] = assay: Antibacterial activity against bla gene-positive and nitrocefin reaction-positive beta-lactamase harboring Campylobacter jejuni isolate P790 by NCCLS agar doubling dilution method; outline: as §3
Campylobacter jejuni [29] = assay: Antibacterial activity against Campylobacter jejuni by NCCLS agar doubling dilution method in presence of Tazobactam; outline: as §1
Campylobacter jejuni [30] = assay: Antibacterial activity against bla gene-positive and nitrocefin reaction-negative beta-lactamase harboring Campylobacter jejuni isolate P1698 by NCCLS agar doubling dilution method in presence of Tazobactam; outline: as §1
Campylobacter jejuni [31] = assay: Antibacterial activity against Campylobacter jejuni isolate P338 harboring blaOXA-61::cat gene by NCCLS agar doubling dilution method in presence of Tazobactam; outline: as §4
Campylobacter jejuni [32] = assay: Antibacterial activity against bla gene-positive and nitrocefin reaction-positive beta-lactamase harboring Campylobacter jejuni isolate P1618 by NCCLS agar doubling dilution method in presence of Tazobactam; outline: as §1
Campylobacter jejuni [33] = assay: Antibacterial activity against bla gene-negative and nitrocefin reaction-negative beta-lactamase harboring Campylobacter jejuni isolate P835 by NCCLS agar doubling dilution method in presence of Tazobactam; outline: as §1
Campylobacter jejuni [34] = assay: Antibacterial activity against bla gene-positive and nitrocefin reaction-positive beta-lactamase harboring Campylobacter jejuni isolate P790 by NCCLS agar doubling dilution method in presence of Tazobactam; outline: as §3
Campylobacter jejuni [35] = assay: Antibacterial activity against bla gene-positive and nitrocefin reaction-positive beta-lactamase harboring Campylobacter jejuni isolate P1730 by NCCLS agar doubling dilution method in presence of Tazobactam; outline: as §3
Campylobacter jejuni [36] = assay: Antibacterial activity against Campylobacter jejuni isolate P270 harboring blaOXA-61::cat gene by NCCLS agar doubling dilution method in presence of Tazobactam
Campylobacter jejuni [37] = assay: Antibacterial activity against bla gene-positive and nitrocefin reaction-positive beta-lactamase harboring Campylobacter jejuni isolate P316 by NCCLS agar doubling dilution method in presence of Tazobactam; outline: as §3
Campylobacter coli [38] = assay: Antibacterial activity against Campylobacter coli by NCCLS agar doubling dilution method in presence of Tazobactam; outline: as §1
Campylobacter coli [39] = assay: Antibacterial activity against bla gene-positive and nitrocefin reaction-positive beta-lactamase harboring Campylobacter coli isolate P321 by NCCLS agar doubling dilution method in presence of Tazobactam; outline: as §1
Campylobacter jejuni [40] = assay: Antibacterial activity against bla gene-positive and nitrocefin reaction-positive beta-lactamase harboring Campylobacter jejuni isolate P1650 by NCCLS agar doubling dilution method in presence of Tazobactam; outline: as §3
Campylobacter jejuni [41] = assay: Antibacterial activity against Campylobacter jejuni isolate P1093 harboring blaOXA-61::cat gene by NCCLS agar doubling dilution method in presence of Tazobactam; outline: as §4
Campylobacter jejuni [42] = assay: Antibacterial activity against bla gene-negative and nitrocefin reaction-negative beta-lactamase harboring Campylobacter jejuni isolate P850 by NCCLS agar doubling dilution method in presence of Tazobactam; outline: as §1
Campylobacter jejuni [43] = assay: Antibacterial activity against bla gene-negative and nitrocefin reaction-positive beta-lactamase harboring Campylobacter jejuni isolate P843 by NCCLS agar doubling dilution method in presence of Tazobactam; outline: as §1
Campylobacter jejuni [44] = assay: Antibacterial activity against bla gene-positive and nitrocefin reaction-positive beta-lactamase harboring Campylobacter jejuni isolate P286 by NCCLS agar doubling dilution method in presence of Tazobactam; outline: as §3
Campylobacter jejuni [45] = assay: Antibacterial activity against bla gene-negative and nitrocefin reaction-positive beta-lactamase harboring Campylobacter jejuni isolate P854 by NCCLS agar doubling dilution method in presence of Tazobactam; outline: as §1
Campylobacter jejuni [46] = assay: Antibacterial activity against bla gene-positive and nitrocefin reaction-positive beta-lactamase harboring Campylobacter jejuni isolate P285 by NCCLS agar doubling dilution method in presence of Tazobactam; outline: as §3
Campylobacter jejuni [47] = assay: Antibacterial activity against bla gene-positive and nitrocefin reaction-negative beta-lactamase harboring Campylobacter jejuni isolate NCTC 11168 by NCCLS agar doubling dilution method in presence of Tazobactam; outline: as §1
Campylobacter jejuni [48] = assay: Antibacterial activity against bla gene-negative and nitrocefin reaction-negative beta-lactamase harboring Campylobacter jejuni isolate P1962 by NCCLS agar doubling dilution method in presence of Tazobactam; outline: as §1
Campylobacter jejuni [49] = assay: Antibacterial activity against bla gene-positive and nitrocefin reaction-negative beta-lactamase harboring Campylobacter jejuni isolate P1699 by NCCLS agar doubling dilution method in presence of Tazobactam; outline: as §1
Campylobacter coli [50] = assay: Antibacterial activity against bla gene-positive and nitrocefin reaction-positive beta-lactamase harboring Campylobacter coli isolate P1826 by NCCLS agar doubling dilution method in presence of Tazobactam; outline: as §1
Campylobacter jejuni [51] = assay: Antibacterial activity against bla gene-positive and nitrocefin reaction-positive beta-lactamase harboring Campylobacter jejuni isolate P1093 by NCCLS agar doubling dilution method in presence of Tazobactam; outline: as §1
Campylobacter coli [52] = assay: Antibacterial activity against bla-positive and beta-lactamase-weakly positive Campylobacter coli isolate P1627 by NCCLS agar doubling dilution method in presence of Tazobactam; outline: as §3
Campylobacter jejuni [53] = assay: Antibacterial activity against bla gene-positive and nitrocefin reaction-positive beta-lactamase harboring Campylobacter jejuni isolate P338 by NCCLS agar doubling dilution method in presence of Tazobactam; outline: as §3

CC1(C)S[C@@H]2[C@H](NC(=O)[C@H](N)c3ccccc3)C(=O)N2[C@H]1C(=O)O [AMPICILLIN]
4 µg/mL: MIC (Campylobacter jejuni [8])
64 µg/mL: MIC (Campylobacter jejuni [2]) | MIC (Campylobacter jejuni [4]) | MIC (Campylobacter jejuni [5]) | MIC50 (Campylobacter jejuni [9]) | MIC (Campylobacter jejuni [10]) | MIC (Campylobacter jejuni [14]) | MIC50 (Campylobacter coli [20]) | MIC (Campylobacter jejuni [23]) | MIC (Campylobacter jejuni [24]) | MIC (Campylobacter jejuni [25]) | MIC (Campylobacter jejuni [26]) | MIC (Campylobacter jejuni [28])
0.5 µg/mL: MIC (Campylobacter jejuni [12])
2 µg/mL: MIC (Campylobacter jejuni [6]) | MIC (Campylobacter jejuni [7]) | MIC (Campylobacter jejuni [17]) | MIC (Campylobacter jejuni [22])
32 µg/mL: MIC (Campylobacter jejuni [13]) | MIC (Campylobacter coli [15]) | MIC (Campylobacter jejuni [19])
47.5%: Activity (Campylobacter jejuni [3])
128 µg/mL: MIC (Campylobacter jejuni [1]) | MIC90 (Campylobacter jejuni [9]) | MIC (Campylobacter jejuni [11]) | MIC (Campylobacter jejuni [16]) | MIC90 (Campylobacter coli [20]) | MIC (Campylobacter coli [21]) | MIC (Campylobacter coli [27])
67.4%: Activity (Campylobacter coli [18])

C[C@]1(Cn2ccnn2)[C@H](C(=O)O)N2C(=O)C[C@H]2S1(=O)=O [TAZOBACTAM]
> 16 µg/mL: MIC (Campylobacter jejuni [33]) | MIC (Campylobacter jejuni [34]) | MIC (Campylobacter jejuni [37]) | MIC (Campylobacter coli [39]) | MIC (Campylobacter jejuni [43]) | MIC (Campylobacter jejuni [44]) | MIC (Campylobacter jejuni [46]) | MIC (Campylobacter jejuni [48]) | MIC (Campylobacter jejuni [53])
16 µg/mL: MIC50 (Campylobacter jejuni [29]) | MIC (Campylobacter jejuni [30]) | MIC (Campylobacter jejuni [35]) | MIC50 (Campylobacter jejuni [9]) | MIC50 (Campylobacter coli [38]) | MIC (Campylobacter jejuni [47]) | MIC (Campylobacter coli [50]) | MIC (Campylobacter coli [20]) | MIC50 (Campylobacter coli [20]) | MIC (Campylobacter coli [52])
8 µg/mL: MIC (Campylobacter jejuni [31])
32 µg/mL: MIC90 (Campylobacter jejuni [29]) | MIC (Campylobacter jejuni [32]) | MIC90 (Campylobacter jejuni [9]) | MIC90 (Campylobacter coli [38]) | MIC (Campylobacter jejuni [40]) | MIC (Campylobacter jejuni [41]) | MIC90 (Campylobacter coli [20])
4 µg/mL: MIC (Campylobacter jejuni [36])
1 µg/mL: MIC (range minimum) (Campylobacter jejuni [29])
256 µg/mL: MIC (Campylobacter jejuni [51])
< 8 µg/mL: MIC (Campylobacter jejuni [49])
> 8 µg/mL: MIC (Campylobacter jejuni [42]) | MIC (Campylobacter jejuni [45])
